In one data set the test system is CYP3A4. As to conditions: read-out: CYP3A4 inhibition IC50; in vitro; cited from earlier work.
The conditions of data set [1]: cited from earlier work.
Data set [2] has as its target T1, CYP2C19 (Homo sapiens, UniProt P33261). Format: in vivo. As to conditions: healthy CYP2C19 extensive metabolizers; 7 days of dosing.
The conditions of data set [3]: at the therapeutic dose; cited from earlier work.
For data set [4] the following is noted: cited from earlier work. The source holds these as a separate data set.
For data set [5] the following is noted: proguanil alone, previous study; cited from earlier work.
The format of data set [6] is in vivo, human. As to conditions: atovaquone/proguanil 250/100 mg alone; N = 16; mean ± SD. Put shortly:
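Healthy CYP2C19 *1/*1 subjects (PCR-genotyped) in a crossover design; acid reducer given orally once daily for 6 days at the approved maximum dose, then co-dosed with oral atovaquone/proguanil. Plasma sampled to 48 h, urine in 0–8, 8–24 and 24–48 h intervals, both assayed by HPLC-MS/MS. Non-compartmental analysis: t½ = ln2/λz, CL/F = dose/AUCinf, fe = 48-h urinary proguanil/dose.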

For data set [7], the target named is T1, CYP2C19. As to conditions: read-out: CYP2C19 half-maximum inhibitory concentration (IC50); in vitro; cited from earlier work.

T1 sequence (P33261 whole entry): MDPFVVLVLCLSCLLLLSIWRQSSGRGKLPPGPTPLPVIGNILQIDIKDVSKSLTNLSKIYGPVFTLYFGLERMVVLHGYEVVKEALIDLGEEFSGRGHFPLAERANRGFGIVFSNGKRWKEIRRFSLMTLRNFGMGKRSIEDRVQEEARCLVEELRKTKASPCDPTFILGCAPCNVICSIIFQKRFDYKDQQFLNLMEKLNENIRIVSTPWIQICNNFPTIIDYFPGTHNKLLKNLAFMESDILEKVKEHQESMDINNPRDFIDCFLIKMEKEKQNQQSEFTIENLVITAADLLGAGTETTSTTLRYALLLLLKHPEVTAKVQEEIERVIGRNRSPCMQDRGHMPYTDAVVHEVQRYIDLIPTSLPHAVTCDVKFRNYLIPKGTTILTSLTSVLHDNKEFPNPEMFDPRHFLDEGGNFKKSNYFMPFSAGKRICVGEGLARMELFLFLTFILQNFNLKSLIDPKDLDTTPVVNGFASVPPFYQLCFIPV

As for `O=C1C(O)=C([C@H]2CC[C@H](c3ccc(Cl)cc3)CC2)C(=O)c2ccccc21` [Atovaquone, atovaquone], the IC50 in the data set with CYP3A4 was […]. Further, the “Excreted unchanged in the feces” value in data set [1] was at least 94%.
Consider `Cc1nc2c(O[C@H]3CCOc4cc(F)cc(F)c43)cc(C(=O)N(C)C)cc2[nH]1` [Tegoprazan, tegoprazan], for which the “Effect on CYP2C19 activity (conclusion from proguanil PK)” value on CYP2C19 [2] is “neither an inhibitor nor an inducer of CYP2C19”. Also, the “Unbound Cmax” value in data set [3] is reported as “approximately 1.3 µM”.
For the compound `Cc1c(OCC(F)(F)F)ccnc1C[S+]([O-])c1nc2ccccc2[nH]1` (stereo not drawn) [lansoprazole], in data set [4], the “Biopharmaceutical Classification System (BCS) class” value is given as “class II”.
With `CC1(C)N=C(N)N=C(N)N1c1ccc(Cl)cc1` [Cycloguanil, cycloguanil], in data set [5], the “Metabolic ratio (cycloguanil-to-proguanil ratio)” value was 0.84. Moreover, the “Metabolic ratio (AUCinf of cycloguanil to AUCinf of proguanil)” value in data set [6] was 0.35.
In the case of `[H]/N=C(\N/C(=N/[H])Nc1ccc(Cl)cc1)NC(C)C` [Proguanil, proguanil], in data set [4], the “Biopharmaceutical Classification System (BCS) class” value is reported as “class III”. In addition, the “Fraction of the dose renally excreted” value in data set [1] was 40–60%.
In the case of `CNCc1cc(-c2ccccc2F)n(S(=O)(=O)c2cccnc2)c1` [Vonoprazan, vonoprazan], in data set [3], the “Unbound maximum plasma concentration (Cmax)” value was “approximately 0.01 µM”. For the same compound, the IC50 at CYP2C19 [7] was 13 µM.
For `COc1ccc2[nH]c([S+]([O-])Cc3ncc(C)c(OC)c3C)nc2c1` (stereo not drawn) [omeprazole], in data set [4], the “Biopharmaceutical Classification System (BCS) class” value is reported as “class II”.

(Values after PMC10085907 (Clinical Pharmacokinetics, 2023).)
